Tests used:
[1] = Half life in aqueous buffer solutions at pH 7 by HPLC analysis; format: ADME; settings: aqueous buffer solution
[2] = Chemical stability of the compound in aqueous buffer solutions at acidic pH by HPLC analysis; format: physicochemical
[3] = Half life in aqueous buffer solutions at pH 7.4 by HPLC analysis; format: ADME; settings: aqueous buffer solution
[4] = Lipophilicity, log K of the compound; format: physicochemical; settings: RP-HPLC capacity factor, C18 column, methanol mobile phase
In short: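 Lipophilicity measured by RP-HPLC as capacity factor k, reported as log k.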

[5] = molecular target: Photosystem II protein D1 (Spinacia oleracea, UniProt P69560); experiment: Inhibition of photosystem II in Spinacia oleracea (spinach) chloroplasts assessed as reduction of photosynthetic electron transport
In short: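 PET in spinach chloroplasts read spectrophotometrically as DCPIP photoreduction in a chloroplast suspension at pH 7.2. Read within 2 min after adding the carbamate solution in DMSO. IC50 is the molar concentration giving a 50% decrease in activity relative to the untreated control.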

[6] = molecular target: Photosystem II protein D1 (Spinacia oleracea) (UniProt P69560); experiment: Inhibition of photosystem II in Spinacia oleracea (spinach) chloroplasts assessed as restoration of photosynthetic electron transport relative to control in presence of DPC; design: scale not given: the % may be the effect or the level left
In short: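 Spinach chloroplasts were first treated with the carbamate, then given the artificial PS 2 donor 1,5-diphenylcarbazide (DPC). PET activity was then measured and expressed as % of the untreated control.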

SMILES	half-life [1]	Stability [2]	half-life [3]	log K [4]	IC50 [5]	Activity [6]
CCCCCCCCCCNC(=O)Oc1ccc(Cl)cc1C(=O)Nc1cccc(Cl)c1	64 h	Stable	43 h	0.7873	15.8 µM	–
CCCCCCCCCCNC(=O)Oc1ccc(Cl)cc1C(=O)Nc1ccc(Cl)c(Cl)c1	64 h	Stable	43 h	1.0894	–	–
CCCCCCCCCCCNC(=O)Oc1ccc(Cl)cc1C(=O)Nc1cccc(Cl)c1	64 h	Stable	43 h	0.7902	18.3 µM	–
CCCCCNC(=O)Oc1ccc(Cl)cc1C(=O)Nc1ccc(Cl)c(Cl)c1	64 h	Stable	43 h	1.0601	99.2 µM	–
CCCCCCCNC(=O)Oc1ccc(Cl)cc1C(=O)Nc1ccc(Cl)c(Cl)c1	64 h	Stable	43 h	1.0667	169 µM	–
CCNC(=O)Oc1ccc(Cl)cc1C(=O)Nc1ccc(Cl)c(Cl)c1	64 h	Stable	43 h	1.0234	82.3 µM	–
CCCCCCCCCNC(=O)Oc1ccc(Cl)cc1C(=O)Nc1ccc(Cl)c(Cl)c1	64 h	Stable	43 h	1.088	506 µM	–
CCNC(=O)Oc1ccc(Cl)cc1C(=O)Nc1cccc(Cl)c1	64 h	Stable	43 h	0.7523	15.6 µM	–
CCCCCCCCNC(=O)Oc1ccc(Cl)cc1C(=O)Nc1ccc(Cl)c(Cl)c1	64 h	Stable	43 h	1.0845	432 µM	–
CCCCCCCCCCCNC(=O)Oc1ccc(Cl)cc1C(=O)Nc1ccc(Cl)c(Cl)c1	64 h	Stable	43 h	1.0903	–	–
CCCCCCNC(=O)Oc1ccc(Cl)cc1C(=O)Nc1ccc(Cl)c(Cl)c1	–	Stable	–	1.0611	144 µM	–
CCCCCCCCCNC(=O)Oc1ccc(Cl)cc1C(=O)Nc1cccc(Cl)c1	64 h	Stable	43 h	0.7837	15.4 µM	–

Next, values leading:

half-life [1]	Stability [2]	half-life [3]	log K [4]	IC50 [5]	Activity [6]	SMILES
64 h	Stable	43 h	0.7859	6.3 µM	–	CCCCCCNC(=O)Oc1ccc(Cl)cc1C(=O)Nc1ccc(Cl)cc1
64 h	Stable	43 h	0.7899	7.4 µM	–	CCCCCCCCNC(=O)Oc1ccc(Cl)cc1C(=O)Nc1ccc(Cl)cc1
64 h	Stable	43 h	0.7772	4.9 µM	94%	CCCCCCCNC(=O)Oc1ccc(Cl)cc1C(=O)Nc1cccc(Cl)c1
64 h	Stable	43 h	0.7831	10.1 µM	–	CCCCCCCCNC(=O)Oc1ccc(Cl)cc1C(=O)Nc1cccc(Cl)c1
64 h	Stable	43 h	0.7758	5.3 µM	–	CCCCCCNC(=O)Oc1ccc(Cl)cc1C(=O)Nc1cccc(Cl)c1
64 h	Stable	43 h	0.7838	6.3 µM	–	CCCCCNC(=O)Oc1ccc(Cl)cc1C(=O)Nc1ccc(Cl)cc1
64 h	Stable	43 h	0.7947	10.5 µM	–	CCCCCCCCCCCNC(=O)Oc1ccc(Cl)cc1C(=O)Nc1ccc(Cl)cc1
64 h	Stable	43 h	0.7872	7.1 µM	–	CCCCCCCNC(=O)Oc1ccc(Cl)cc1C(=O)Nc1ccc(Cl)cc1
64 h	Stable	43 h	0.7732	5.4 µM	–	CCCCCNC(=O)Oc1ccc(Cl)cc1C(=O)Nc1cccc(Cl)c1
–	–	–	0.47	1.9 µM	–	CN(C)C(=O)Nc1ccc(Cl)c(Cl)c1 [DCMU]
64 h	Stable	43 h	0.7919	8 µM	–	CCCCCCCCCNC(=O)Oc1ccc(Cl)cc1C(=O)Nc1ccc(Cl)cc1
64 h	Stable	43 h	0.7611	13.4 µM	–	CCCCNC(=O)Oc1ccc(Cl)cc1C(=O)Nc1cccc(Cl)c1
64 h	Stable	43 h	0.7695	9.7 µM	94%	CCNC(=O)Oc1ccc(Cl)cc1C(=O)Nc1ccc(Cl)cc1
64 h	Stable	43 h	0.7942	8.4 µM	–	CCCCCCCCCCNC(=O)Oc1ccc(Cl)cc1C(=O)Nc1ccc(Cl)cc1
